From ChEMBL document CHEMBL3792365, “Dioxol and dihydrodioxin analogs of 2- and 3-phenylacetonitriles as potent anti-cancer agents with nanomolar activity against a variety of human cancer cells” (2016)

Key:
Type in all cases: functional
[1] = Growth inhibition of human SF268 cells after 48 hrs by sulforhodamine B assay; conditions: SF-268, 48 h
Procedure, shortened: (§1)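 Five-dose concentration series run across a panel of 60 human tumour cell lines. GI50 is taken as the drug concentration giving a 50% reduction in net protein increase relative to untreated control cells.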

[2] = Growth inhibition of human MOLT4 cells at 10 uM after 48 hrs by sulforhodamine B assay; conditions: MOLT-4, 48 h, values are per cent of control
[3] = Growth inhibition of human HOP92 cells after 48 hrs by sulforhodamine B assay; conditions: HOP-92, 48 h
Procedure, shortened: (§2)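 Five-dose testing against a 60-line human tumor cell panel. GI50 is the drug concentration giving a 50% reduction in net protein increase relative to untreated control cells.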

[4] = Growth inhibition of human Hs 578T cells after 48 hrs by sulforhodamine B assay; procedure, shortened: as §2
[5] = Growth inhibition of human HCT15 cells after 48 hrs by sulforhodamine B assay; conditions: HCT-15, 48 h; procedure, shortened: as §2
MDA-MB-435 = assay: Growth inhibition of human MDA-MB-435 cells after 48 hrs by sulforhodamine B assay; conditions: MDA-MB-435, 48 h; procedure, shortened: as §2
[6] = Growth inhibition of human SW620 cells after 48 hrs by sulforhodamine B assay; conditions: SW-620, 48 h; procedure, shortened: as §1
[7] = Growth inhibition of human HCC2998 cells after 48 hrs by sulforhodamine B assay; conditions: HCC 2998, 48 h; procedure, shortened: as §2
[8] = Growth inhibition of human SNB19 cells after 48 hrs by sulforhodamine B assay; conditions: SNB-19, 48 h; procedure, shortened: as §1
CCRF-CEM [9] = assay: Growth inhibition of human CCRF-CEM cells after 48 hrs by sulforhodamine B assay; procedure, shortened: as §2
SR = assay: Growth inhibition of human SR cells after 48 hrs by sulforhodamine B assay; procedure, shortened: as §1
[10] = Growth inhibition of human OVCAR4 cells after 48 hrs by sulforhodamine B assay; conditions: OVCAR-4, 48 h; procedure, shortened: as §1
[11] = Growth inhibition of human HCC2998 cells at 10 uM after 48 hrs by sulforhodamine B assay; conditions: HCC 2998, 48 h, values are per cent of control
[12] = Growth inhibition of human RXF393 cells at 10 uM after 48 hrs by sulforhodamine B assay; conditions: RXF 393, 48 h, values are per cent of control
MCF7 = assay: Growth inhibition of human MCF7 cells at 10 uM after 48 hrs by sulforhodamine B assay; conditions: MCF7, 48 h, values are per cent of control
[13] = Growth inhibition of human HOP92 cells at 10 uM after 48 hrs by sulforhodamine B assay; conditions: HOP-92, 48 h, values are per cent of control
[14] = Growth inhibition of human RPMI8226 cells after 48 hrs by sulforhodamine B assay; conditions: RPMI-8226, 48 h; procedure, shortened: as §1
[15] = Growth inhibition of human PC3 cells at 10 uM after 48 hrs by sulforhodamine B assay; conditions: PC-3, 48 h, values are per cent of control
[16] = Growth inhibition of human UO31 cells at 10 uM after 48 hrs by sulforhodamine B assay; conditions: UO-31, 48 h, values are per cent of control
[17] = Growth inhibition of human HOP62 cells at 10 uM after 48 hrs by sulforhodamine B assay; conditions: HOP-62, 48 h, values are per cent of control
[18] = Growth inhibition of human HL-60(TB) cells at 10 uM after 48 hrs by sulforhodamine B assay; conditions: HL-60, 48 h, values are per cent of control
CCRF-CEM [19] = assay: Growth inhibition of human CCRF-CEM cells at 10 uM after 48 hrs by sulforhodamine B assay; conditions: values are per cent of control
[20] = Growth inhibition of human SKOV3 cells after 48 hrs by sulforhodamine B assay; conditions: SK-OV-3, 48 h; procedure, shortened: as §1
[21] = Growth inhibition of human HCT116 cells after 48 hrs by sulforhodamine B assay; conditions: HCT-116, 48 h; procedure, shortened: as §2
Malme-3M = assay: Growth inhibition of human MALME-3M cells at 10 uM after 48 hrs by sulforhodamine B assay; conditions: values are per cent of control
[22] = Growth inhibition of human COLO205 cells after 48 hrs by sulforhodamine B assay; conditions: COLO 205, 48 h; procedure, shortened: as §2
A549 = assay: Growth inhibition of human A549/ATCC cells after 48 hrs by sulforhodamine B assay; conditions: A549, 48 h; procedure, shortened: as §2
[23] = Growth inhibition of human MOLT4 cells after 48 hrs by sulforhodamine B assay; conditions: MOLT-4, 48 h; procedure, shortened: as §1
SK-MEL-28 [24] = assay: Growth inhibition of human SK-MEL-28 cells at 10 uM after 48 hrs by sulforhodamine B assay; conditions: SK-MEL-28, 48 h, values are per cent of control
[25] = Growth inhibition of human UACC62 cells after 48 hrs by sulforhodamine B assay; conditions: UACC-62, 48 h
Procedure, shortened: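 Five-dose testing across the 60-line human tumour cell panel. GI50 is the drug concentration that gives a 50% reduction in net protein increase relative to control cells.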

[26] = Growth inhibition of human OVCAR3 cells after 48 hrs by sulforhodamine B assay; conditions: OVCAR-3, 48 h; procedure, shortened: as §1
[27] = Growth inhibition of human UACC257 cells at 10 uM after 48 hrs by sulforhodamine B assay; conditions: UACC-257, 48 h, values are per cent of control
SK-MEL-2 [28] = assay: Growth inhibition of human SK-MEL-2 cells at 10 uM after 48 hrs by sulforhodamine B assay; conditions: SK-MEL-2, 48 h, values are per cent of control
[29] = Growth inhibition of human RPMI8226 cells at 10 uM after 48 hrs by sulforhodamine B assay; conditions: RPMI-8226, 48 h, values are per cent of control
[30] = Growth inhibition of human LOXIMVI cells after 48 hrs by sulforhodamine B assay; conditions: LOX IMVI; procedure, shortened: as §2
NCI-H522 = assay: Growth inhibition of human NCI-H522 cells after 48 hrs by sulforhodamine B assay; conditions: NCI-H522, 48 h; procedure, shortened: as §1
[31] = Growth inhibition of human PC3 cells after 48 hrs by sulforhodamine B assay; conditions: PC-3, 48 h; procedure, shortened: as §1
[32] = Growth inhibition of human IGROV1 cells at 10 uM after 48 hrs by sulforhodamine B assay; conditions: IGROV-1, 48 h, values are per cent of control
786-0 = assay: Growth inhibition of human 786-0 cells at 10 uM after 48 hrs by sulforhodamine B assay; conditions: 786-0, 48 h, values are per cent of control
[33] = Growth inhibition of human SNB75 cells at 10 uM after 48 hrs by sulforhodamine B assay; conditions: SNB-75, 48 h, values are per cent of control
KM12 = assay: Growth inhibition of human KM12 cells after 48 hrs by sulforhodamine B assay; conditions: KM12, 48 h; procedure, shortened: as §2
SK-MEL-28 [34] = assay: Growth inhibition of human SK-MEL-28 cells after 48 hrs by sulforhodamine B assay; conditions: SK-MEL-28, 48 h; procedure, shortened: as §1
[35] = Growth inhibition of human OVCAR3 cells at 10 uM after 48 hrs by sulforhodamine B assay; conditions: OVCAR-3, 48 h, values are per cent of control
SK-MEL-2 [36] = assay: Growth inhibition of human SK-MEL-2 cells after 48 hrs by sulforhodamine B assay; conditions: SK-MEL-2, 48 h; procedure, shortened: as §1

`COc1cc(/C(C#N)=C/c2ccc3c(c2)OCCO3)cc(OC)c1OC` showed a GI50 [1] of 0.11 µM, a growth, % of control at 10 µM [2] of -14.3% and a GI50 [3] of 0.12 µM. For the same compound, the GI50 [4] was 0.07 µM, the GI50 [5] was 0.04 µM and the GI50 (MDA-MB-435) was 0.02 µM. The GI50 [6] was 0.04 µM, the GI50 [7] was 0.14 µM and the GI50 [8] was 0.19 µM. It also gave a GI50 (CCRF-CEM [9]) of 0.21 µM, a GI50 (SR) of 0.06 µM and a GI50 [10] of 0.26 µM. The growth, % of control at 10 µM [11] was 14.9%, the growth, % of control at 10 µM [12] was 41.8% and the growth, % of control at 10 µM (MCF7) was 14.6%. The growth, % of control at 10 µM [13] was -1.7%, the GI50 [14] was 0.06 µM and the growth, % of control at 10 µM [15] was 26.5%. It also gave a growth, % of control at 10 µM [16] of 23.9%, a growth, % of control at 10 µM [17] of 40.8% and a growth, % of control at 10 µM [18] of -46.3%. It also gave a growth, % of control at 10 µM (CCRF-CEM [19]) of 0.4%, a GI50 [20] of 0.04 µM and a GI50 [21] of 0.03 µM. It also gave a growth, % of control at 10 µM (Malme-3M) of 64.3%, a GI50 [22] of 0.12 µM and a GI50 (A549) of 0.06 µM. It also gave a GI50 [23] of 0.62 µM, a growth, % of control at 10 µM (SK-MEL-28 [24]) of 63% and a GI50 [25] of 0.03 µM. It also gave a GI50 [26] of 0.04 µM, a growth, % of control at 10 µM [27] of 76% and a growth, % of control at 10 µM (SK-MEL-2 [28]) of 24.1%. The growth, % of control at 10 µM [29] was 39.2%, the GI50 [30] was 0.06 µM and the GI50 (NCI-H522) was 0.05 µM. The GI50 [31] was 0.06 µM, the growth, % of control at 10 µM [32] was 25.5% and the growth, % of control at 10 µM (786-0) was 14.8%. For the same compound, the growth, % of control at 10 µM [33] was 17.1%, the GI50 (KM12) was 0.05 µM and the GI50 (SK-MEL-28 [34]) was 0.06 µM.
For `N#C/C(=C\c1cccc2ccccc12)c1ccc2c(c1)OCO2`, the GI50 [1] was 8.99 µM, the GI50 [3] was 4.55 µM and the GI50 [4] was 3.54 µM. For the same compound, the GI50 [5] was 1.77 µM, the GI50 (MDA-MB-435) was 0.43 µM and the GI50 [6] was 3.72 µM. For the same compound, the GI50 [7] was 11 µM, the GI50 [8] was 6.29 µM and the GI50 (CCRF-CEM [9]) was 3.65 µM. It also gave a GI50 (SR) of 1.6 µM, a growth, % of control at 10 µM [35] of 46.8% and a GI50 [10] of 8.25 µM. It also gave a growth, % of control at 10 µM [11] of 68.8%, a GI50 (SK-MEL-2 [36]) of 3.18 µM and a growth, % of control at 10 µM [12] of 64.3%. For the same compound, the growth, % of control at 10 µM (MCF7) was 26.1%, the GI50 [14] was 4.49 µM and the growth, % of control at 10 µM [15] was 80.1%. For the same compound, the growth, % of control at 10 µM [16] was 80.3%, the growth, % of control at 10 µM [17] was 75.9% and the growth, % of control at 10 µM (CCRF-CEM [19]) was 52.3%. For the same compound, the GI50 [20] was 3.58 µM, the GI50 [21] was 3.72 µM and the growth, % of control at 10 µM (Malme-3M) was 73.3%. It also gave a GI50 [22] of 2.58 µM, a GI50 (A549) of 5 µM and a GI50 [23] of 4.99 µM. It also gave a growth, % of control at 10 µM (SK-MEL-28 [24]) of 64.6%, a GI50 [25] of 2.63 µM and a GI50 [26] of 4.18 µM. The growth, % of control at 10 µM [27] was 103%, the growth, % of control at 10 µM (SK-MEL-2 [28]) was 59.8% and the growth, % of control at 10 µM [29] was 77%. For the same compound, the GI50 [30] was 4.22 µM, the GI50 (NCI-H522) was 2.89 µM and the GI50 [31] was 5.52 µM. It also gave a growth, % of control at 10 µM [32] of 68.8%, a growth, % of control at 10 µM (786-0) of 77.1% and a growth, % of control at 10 µM [33] of 61.6%. For the same compound, the GI50 (KM12) was 3.77 µM and the GI50 (SK-MEL-28 [34]) was 5.84 µM.
